This data set concerns MS2 coat protein. In words: apparent Kd, MS2 coat protein; higher = weaker binding; RNA-MaP array; FMN 200 µM where present. The procedure, abridged: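 The apparent Kd is the median of filtered binding-curve fits, one per cluster, to green signal normalised to red-channel RNA signal and control-cluster median Fmax. The clusters were on Illumina sequencing chips, and stalled E. coli RNA polymerase had transcribed the designs on them. Titration used SNAP-549-labelled MS2 coat protein from 0.7 or 1.5 nM, doubling to 3 µM, without and then with constant ligand, in 100 mM Tris-HCl pH 7.5, 80 mM KCl, 4 mM MgCl2, BSA, DTT, yeast tRNA and Tween-20.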

The mark [1] stands for this setting: designed as: ON switch for flavin mononucleotide, no ligand.
Where [2] appears, read: ligand present: flavin mononucleotide, designed as: ON switch for flavin mononucleotide.
Setting [3] is: ligand present: flavin mononucleotide, designed as: OFF switch for flavin mononucleotide.
The mark [4] stands for this setting: designed as: OFF switch for flavin mononucleotide, no ligand.

As usually defined, the apparent Kd is a dissociation constant that holds for the conditions of the assay.

For “UUUUUAUGAGAGAAGGAGGACUUCAUGAGGAUCACCCAUGUGUUAGUACUUAGGAUAUUUAAUAACAUGAGGAUCACCCAUGUC”, the “apparent Kd” value stood at 51.1 nM under setting [1] and 48.6 nM under setting [2]. As for “AAUAGCUAAGGAUAUACAUGAGGAUCACCCAUGUAAAACACUACUUGGAACCGCCUCGGUAGAAGGUAGAAAAU”, the “apparent Kd” value under setting [3] amounted to 22.3 nM. Regarding “AAGUAGGUAGGAUAUACAUGGAUAUACAUUCAUGUGGACCUACAUGAGGAUCACCCAUGUAGAAGGACCUAUAA”, the “apparent Kd” value is, setting by setting: under setting [4], 40.4 nM; under setting [3], 58 nM. For “GAUUGACAUGAGGAUCACCCAUGUGAGGAUAUCGGCUGGACCGUGUUGGCUUCCGUCUCGAGAAGGCGCAUAGG”, the “apparent Kd” value by setting is: under setting [4], 16 nM; under setting [3], 23.3 nM.

As to “AAAAGUUGAGGAUAUACAAAAUGAUUGCGAAAUCAAUUAAAACAUGAGGAUCACCCAUGUAGAAGGCGAUAAAA”, the “apparent Kd” value under setting [4] worked out at 31.1 nM and the “apparent Kd” value under setting [3] was 25.9 nM. Taken in the same sequence, the figures for “GGUCAGGGUGUGAGGAUAUUUACCUAUCACAGUGUGAAGAAGGCACAUGAGGAUCACCCAUGUUAACUGCGGGC” were 51.7 nM and 76.7 nM. Taken in the same sequence, the figures for “CAAACGUGAGGAUAUACAUGAGGAUCACCCAUGUGCUCCUCUAAACUGAAGAAGUAAUGUAGAAGGCACGUUUG” were 39.2 nM and 17.7 nM.

For “AACAGCUCGUCAGGAUAUACGUCACUGCGUCAGCAGUGUGGUAAGAUCACAUGAGGAUCACCCAUGUAGAAGGGACGAGCUGAU”, the “apparent Kd” value runs as follows: under setting [4], 14.3 nM; under setting [3], 267 nM. Taken in the same sequence, the figures for “UUGAAGUCAUCAGGAUAUAGUAUUAAAGACAUUUAUAUUUUCAAACAUGAGGAUCACCCAUGUCGCUAGAAGGGAUUAUAGAUU” were 49.1 nM and 44.9 nM. Taken in the same sequence, the figures for “AAGUCAGCAGGAUAUGCGAUGGUGUACUAGGUAGUUUGCCCACAUGAGGAUCACCCAUGUAGAAGGGCUGGCUA” were 14.7 nM and 21.4 nM.

On to “GCCAUCGCAUGAGGAUAUGCUCCCGUUUCGGGAGCAGAAGGCAUGUAAUAAGACAUGAGGAUCACCCAUGUAGUUAAGAUGGCA”, for which the “apparent Kd” value worked out at 7.36 nM under setting [1] and 5.32 nM under setting [2]. In the case of “UUUCGGUGGCUGGAGGAUAUCCUGGUUGUUACAUGAGGAUCACCCAUGUGCCGCGCGGUGCGCUGGGAGAAGGCCGGCGGCCCUU”, the “apparent Kd” value under setting [1] stood at 37.7 nM and the “apparent Kd” value under setting [2] worked out at 16.1 nM. For the sequence “CCGAUAAUGUAGGAUAUCGUAUCGGAGACGAUACGAGAAGGACAAACAUGAGGAUCACCCAUGUUCCUUAACGG”, the “apparent Kd” value is, setting by setting: under setting [4], 16.6 nM; under setting [3], 19.9 nM. “UGGUACAUGGGAGGAUAUCAUGUAUUCACAUGAGGAUCACCCAUGUCGAUGGAGACAUCGGAGAUUGAGAAGGCCCAUGUACCU”: the “apparent Kd” value came to 1270 nM under setting [1] and 46.9 nM under setting [2]. “UGUUGUAUUACAGGAUAUCUAUUAUUUUUAUAUAGAGAAGGGUAUUCACAUGAGGAUCACCCAUGUAUAUACGAGGAAGUUGUG”: the “apparent Kd” value amounted to 37.2 nM under setting [1] and 40.8 nM under setting [2]. Taken in the same sequence, the figures for “UGGUACAUGGGAGGAUAUGGGUUGAUAACAUGAGGAUCACCCAUGUUAAAUAUCGCGAGAGCGAACUAGAAGGCCCAUGUACCU” were 715 nM and 45.1 nM.

In the case of “GCCUUAUCGGUCAGGAUAUACACCCGUCACUUCUUGUAGAAGGGACAUGAGGAUCACCCAUGUACAUUACAUUG”, the “apparent Kd” value under setting [4] came out at 313 nM and the “apparent Kd” value under setting [3] came to 177 nM. Regarding “UCGUAUACACAAGGAUAUCGAUGGCUUGUAGAUCCUACAUGAGGAUCACCCAUGUUUUUAUAUUGUGAGAAGGUGUAGUGUCGU”, the “apparent Kd” value came out at 1320 nM under setting [1] and 1210 nM under setting [2].

As for “GUGGCACAUGAGGAUCACCCAUGUCAGGAUAUCGCGUGGUUUUUUGCGGCCGCGCGCGCGAGAAGGGACGUCUU”, the “apparent Kd” value by setting is: under setting [4], 39.2 nM; under setting [3], 38.1 nM. As for “AAGUGUCCUAAGGAUAUCGAAGCUAUCGGCUGCCGAGAAGGUAGGACAUGAGGAUCACCCAUGUACCGUGAGCC”, the “apparent Kd” value is, setting by setting: under setting [4], 68.1 nM; under setting [3], 29.8 nM. Taken in the same sequence, the figures for “GGAUCGAUGUAGAAGGCUGUCCUAAAAUAGGACAGAGGAUAUACAUGAGGAUCACCCAUGUACUCCUUUAAAAUGAUCCAAAUA” were 5.53 nM and 10.3 nM. Regarding “UUUGCAUUCCGAGGAUAUUCAUAUAAUAAAUAAACAUGAGGAUCACCCAUGUGGCGAAAGCCUAGGGAGAAGGCGGUAUGCUUU”, the “apparent Kd” value is, setting by setting: under setting [1], 155 nM; under setting [2], 26.8 nM.

With “UAGGUCGCAGGAUAUGCUGGGUGCAUAUCUUAGUGCAGGAGACAUGAGGAUCACCCAUGUAGAAGGGCGCGCUG”, the “apparent Kd” value is 44.9 nM under setting [4] and 124 nM under setting [3].

As to “AAAAACGGAGGAUAUACAAAAAAAAAAAAAAAAAAAAUGGGACAUGAGGAUCACCCAUGUAGAAGGCCGAAAAA”, the “apparent Kd” value runs as follows: under setting [4], 72 nM; under setting [3], 164 nM. Taken in the same sequence, the figures for “GCGCUGCGAGGAUAUACAUGAGGAUCACCCAUGUGUCGGCAGCCAUGCUAGUACAAAUGUAGAAGGCGCGUAAA” were 16.8 nM and 17.8 nM. Taken in the same sequence, the figures for “AAGAGUAGAGGAUAUACAUGAGGAUCACCCAUGUAAUCCAGAUAAGGAAGCAUGGCGUGUAGAAGGCUGCAUGA” were 38.5 nM and 42.4 nM.

In the case of “UAAUAAAGUGUGAGGAUAUGCUGGUCCAUAGAUCAGCAGAAGGCACAUGAGGAUCACCCAUGUAAUAUAUAAAU”, the “apparent Kd” value stood at 28.4 nM under setting [4] and 145 nM under setting [3]. In the case of “UUUAUUAGUUAGAAGGCUUGAUGAAUUACAAUGGACAUGAGGAUCACCCAUGUGUAUUCAUGUUAAGAGGAUAUAGUCAUAUAU”, the “apparent Kd” value runs as follows: under setting [1], 30.2 nM; under setting [2], 20.2 nM. Take “CUCAGCUCGUCAGGAUAUACGUCACUGCUUCGGCAGUGUGGUAAGAUCACAUGAGGAUCACCCAUGUAGAAGGGACGAGCUGAG”: the “apparent Kd” value by setting is: under setting [4], 11.5 nM; under setting [3], 245 nM. “GGGUACGUUUCGUAGCAGUGUCAUCGAGAAGGCCCUGACAUGAGGAUCACCCAUGUUGUUACAUGGGAGGAUAUCGAUGAUGGG”: the “apparent Kd” value stood at 48.4 nM under setting [1] and 8.12 nM under setting [2]. For the sequence “GAUUUACAUGAGGAUCACCCAUGUGAGGAUAUGGAAUGGCUCAUUGUCUGAUUUCCUUCUAGAAGGCACAUCUG”, the “apparent Kd” value under setting [4] worked out at 54.2 nM and the “apparent Kd” value under setting [3] turned out to be 54.9 nM. Taken in the same sequence, the figures for “AGUACCAUGUAGAAGGCAUAUCUCAAAGAGAUAUGAGGAUAUACAUGAGGAUCACCCAUGUAAAUGUACUCCAGGAAACUGGAA” were 28.3 nM and 136 nM.

Turning to “AAGUCUGGACGAGGAUAUCAGUUGUAUCUAGAAUCAACAUGAGGAUCACCCAUGUUGCAAUAGGGUGAGAAGGCGUUUGGGCAA”, the “apparent Kd” value is 81.8 nM under setting [1] and 18.1 nM under setting [2]. In the case of “UUUUAACAUGAGGAUCACCCAUGUGAGGAUAUCGAAAUUUAUAUUAAUAUUUAUUAUUCGAGAAGGCACAUUUU”, the “apparent Kd” value is, setting by setting: under setting [4], 152 nM; under setting [3], 167 nM. Taken in the same sequence, the figures for “CUUUUGUGAGGAUAUUAGUAGUAAAUAAAUUAAAUUACUACUGAGAAGGCACAUGAGGAUCACCCAUGUUCCUC” were 31.3 nM and 243 nM. Turning to “UCUAGACAUGAGGAUCACCCAUGUGAGGAUAUGAUGCGAUCGUCGAAAGACGAUAGCAUCAGAAGGCACGUAUG”, the “apparent Kd” value under setting [4] came to 65.1 nM and the “apparent Kd” value under setting [3] is 113 nM. Taken in the same sequence, the figures for “ACAUGCGGAUGAGGAUAUUCAUUUAUGAGGAUAGAAGAAGGCAUACAUGAGGAUCACCCAUGUAUACGCAUGAGGAUCCCUUAU” were 41.1 nM and 40 nM. Consider “UUUACAUGAGGAUCACCCAUGUAUGUCACCCAUGUGUGUAAUCAGGAUAUGAUAUCAAUAAUAAAUUAGAAGGGAUAACAUGAG”, for which the “apparent Kd” value is 59.5 nM under setting [1] and 75.1 nM under setting [2]. As for “CUGCCGUAGGAGAAGGACGGCGGGUUAUUUUUGUACAUGAGGAUCACCCAUGUAGGAUAUCCUACGUCAGGCGACCUACUACAG”, the “apparent Kd” value worked out at 33 nM under setting [4] and 34.5 nM under setting [3]. On to “AACAGCUCGUCAGGAUAUAUUUUCUUUUUAUGUAUUUAUGUACAUGAGGAUCACCCAUGUUGUUUGUAGAAGGGACGAGCUGAA”, for which the “apparent Kd” value came to 20.1 nM under setting [4] and 16.7 nM under setting [3].

Regarding “UGAUAGCACAGAGGAUAUGCGUUGUGUUAUCUCUACAUGAGGAUCACCCAUGUAGAAGGCUGUGCUAUCUAAGUCGGAAACGAU”, the “apparent Kd” value under setting [4] was 5.57 nM and the “apparent Kd” value under setting [3] came out at 7.16 nM. Taken in the same sequence, the figures for “GGCUAGUCAGGAUAUACGAACAUGUCGCCAGAUGUCAAGGUACAUGAGGAUCACCCAUGUAGAAGGGACUAGCC” were 42.7 nM and 168 nM.

Take “CGAUAAAGCUGAGGAUAUGAGAAUAGAAAGAAAUCAGAAGGCAGACAUGAGGAUCACCCAUGUGAGUUCUCGAGAUUACAUGGU”: the “apparent Kd” value is, setting by setting: under setting [4], 250 nM; under setting [3], 529 nM. Taken in the same sequence, the figures for “AAAAAGCGAGGAUAUACAUGAGGAUCACCCAUGUAAAAAAAAAGAGAUGAAACAUCAUGUAGAAGGCGCAAAAA” were 211 nM and 134 nM. For the sequence “GCGUAAGUCACAGGAUAUCCAACAUGAGGAUCACCCAUGUAAAAGUGCCGCAUUAGAAUGCGACUGGAGAAGGGUGAUUCGUCG”, the “apparent Kd” value came to 51.3 nM under setting [1] and 23.4 nM under setting [2]. With “UUCUCGAUGUAGAAGGCCGCGUCCGGCUCACGCGGAGGAUAUACAUGAGGAUCACCCAUGUGUCUGUGGCUUAUAAGGUACGGA”, the “apparent Kd” value under setting [4] was 98.8 nM and the “apparent Kd” value under setting [3] is 67.7 nM. Taken in the same sequence, the figures for “ACAUGAGGAUCACCCAUGUAUUACAUGGUUAAGUUUAUAAACAGAAGGCGAUAAUACUUAUUGUUCGAGGAUAUGUAAUCAAUU” were 113 nM and 84.1 nM. Taken in the same sequence, the figures for “ACUUUAGUAUCACAUGUAUUACAUGAGGAUCACCCAUGUUACUAGGAUAUGUAUUAGAAUUUACAACAGAAGGAGUUAAUUUGU” were 7.92 nM and 7.59 nM.

The record behind these values is the EternaBench riboswitch data.
